Laboratory results reported in ChEMBL document CHEMBL1159128, “Structure-activity relationship of C5-curcuminoids and synthesis of their molecular probes thereof” (2010).

The compounds below were run on DLD-1 (assay: Cytotoxicity against human DLD1 cells). Conditions: not given.
Format: functional

Row | SMILES | GI50 [µM]
1 | O=C(/C=C/c1ccc2c(c1)OCO2)/C=C/c1ccc2c(c1)OCO2 | > 50
2 | COc1ccc(/C=C/C(=O)/C=C/c2ccc(OC)c(OC)c2)cc1OC | 2
3 | COc1cc(/C=C/C(=O)CC(=O)/C=C/c2ccc(O)c(OC)c2)ccc1O [CURCUMIN] | 8

What follows are compounds tested on HCT-116 (assay: Growth inhibition of human HCT116 cells after 48 hrs by MTS assay). Conditions: HCT-116, 48 h.
Format: functional
How it was run: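 Vehicle controls received 1% DMSO alone. Growth in treated wells was expressed as a percentage of this control and plotted against concentration, and the mean growth-inhibitory concentration (GI50) was read from the curve.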

Row | SMILES | GI50 [µM]
4 | COc1cc(/C=C/C(=O)/C=C/c2cc(OC)c(OC)c(OC)c2)cc(OC)c1O | 0.8
5 | COc1cc(/C=C/C(=O)/C=C/c2cc(OC)c(OCCO)c(OC)c2)cc(OC)c1OC | 1.7
6 | COc1cc(/C=C/C(=O)/C=C/c2ccccc2)cc(OC)c1OC | 4.4
7 | CCOC(C)Oc1cccc(/C=C/C(=O)/C=C/c2cc(OC)c(OC)c(OC)c2)c1 (configuration not stated) | 1.4
8 | COc1cc(/C=C/C(=O)/C=C/c2ccc(OC)c(OC)c2OC)cc(OC)c1OC | 1.9
9 | COc1ccc(CCC(=O)CCc2ccc(OC)c(OC)c2)cc1OC | > 50
10 | COc1cc(OC)c(OC)c(OC)c1/C=C/C(=O)/C=C/c1c(OC)cc(OC)c(OC)c1OC | > 50
11 | COc1cc(/C=C/C(=O)/C=C/c2cc(OC)c(OCCO)c(OC)c2)cc(OC)c1OCCO | 0.5
12 | COc1ccc(/C=C/C(=O)/C=C/c2cc(OC)c(OC)c(OC)c2)cc1 | 3
13 | COc1cc(/C=C/C(=O)/C=C/c2cccc(OC(=O)C34CC5CC(CC(C5)C3)C4)c2)cc(OC)c1OC | 7.6
14 | COCOc1ccc(/C=C/C(=O)/C=C/c2ccc(OCOC)c(OCOC)c2)cc1OCOC | 0.8
15 | CCCSC(CC(=O)/C=C/c1ccc(OC)c(OC)c1)c1ccc(OC)c(OC)c1 (configuration not stated) | 22
16 | COc1cc(/C=C/C(=O)/C=C/c2cccc(OS(=O)(=O)C(F)(F)F)c2)cc(OC)c1OC | 2.4
17 | COc1ccc(/C=C/C(=O)/C=C/c2ccc(OC)c(O)c2)cc1O | 0.8
18 | COc1cc(OC)c(/C=C/C(=O)/C=C/c2c(OC)cc(OC)cc2OC)c(OC)c1 | 2.3
19 | COc1ccc(/C=C/C(=O)/C=C/c2ccc(OC)c(OC)c2OC)c(OC)c1OC | 3.5
20 | COc1cc(/C=C/C(=O)/C=C/c2cc(OC)c(OCc3cn(CCCCCCCCCO)nn3)c(OC)c2)cc(OC)c1OC | 0.8
21 | COc1cccc(/C=C/C(=O)/C=C/c2cc(OC)c(OC)c(OC)c2)c1 | 6.9
22 | COc1ccc(/C=C/C(=O)/C=C/c2ccc(OC)c(OC)c2)cc1O | 1.5
23 | COc1ccc(/C=C/C(=O)CCc2ccc(OC)c(OC)c2)cc1OC | > 50
24 | COc1ccc(/C=C/C(=O)/C=C(O)/C=C/c2ccc(OC)c(OC)c2)cc1OC | 2
25 | COCOc1c(OC)cc(/C=C/C(=O)/C=C/c2cc(OC)c(OCOC)c(OC)c2)cc1OC | 0.3

Row | SMILES | GI50 [µM]
26 | COc1cccc(/C=C/C(=O)/C=C/c2cccc(OC)c2)c1 | 9.1
27 | COc1cc(OC)c(OC)cc1/C=C/C(=O)/C=C/c1cc(OC)c(OC)cc1OC | 2
28 | COc1cc(/C=C/C(=O)/C=C/c2ccc(OC)c(OC)c2)ccc1O | 0.7
29 | COc1ccc(/C=C/C(=O)c2ccc(OC)c(OC)c2)cc1OC | 7
30 | CCCCCCCCCCCCCCOc1cccc(/C=C/C(=O)/C=C/c2cc(OC)c(OC)c(OC)c2)c1 | > 50
31 | COc1cccc(/C=C/C(=O)/C=C/c2cccc(OC)c2OC)c1OC | 1.3
32 | COc1cccc(OC)c1/C=C/C(=O)/C=C/c1c(OC)cccc1OC | 9
33 | COc1ccc(OC)c(/C=C/C(=O)/C=C/c2cc(OC)ccc2OC)c1 | 8.1
34 | CCOC(C)Oc1c(OC)cc(/C=C/C(=O)/C=C/c2cc(OC)c(OC)c(OC)c2)cc1OC (configuration not stated) | 1.5
35 | COc1ccc(/C=C/C(=O)/C=C/c2ccc(OC)c(OC)c2)cc1OC | 1.5
36 | C#CCOc1c(OC)cc(/C=C/C(=O)/C=C/c2cc(OC)c(OCOC)c(OC)c2)cc1OC | 2.4
37 | C=C1CC2CC(C1)/C(=C\c1ccc(OC)c(OC)c1)C(=O)/C2=C/c1ccc(OC)c(OC)c1 | > 50
38 | COc1cc(/C=C/C(=O)/C=C/c2cc(OC)c(OCc3cn(Cc4ccc(OC5CCCCO5)cc4)nn3)c(OC)c2)cc(OC)c1OC (configuration not stated) | 0.3
39 | COc1ccc(/C=C/C(=O)/C=C/c2ccc(OC)cc2)cc1 | 9
40 | COc1ccc(/C=C2\CCC/C(=C\c3ccc(OC)c(OC)c3)C2=O)cc1OC | > 50
41 | COCOc1cccc(/C=C/C(=O)/C=C/c2cc(OC)c(OC)c(OC)c2)c1 | 4
42 | COc1cc(/C=C/C(=O)/C=C/c2cc(OC)c(OCc3cn(CCCCCCCCCCOC(=O)CSCc4c(C)n5c(C)c(C)c(=O)n5c4=O)nn3)c(OC)c2)cc(OC)c1OC | 2.6
43 | COc1cc(/C=C/C(=O)/C=C/c2ccc(O)c(OC)c2)ccc1O | 15
44 | COc1ccc(/C=C/C(=O)/C=C/c2ccc(OC)c(OC)c2)cc1 | 4
45 | COc1cc(/C=C/C(=O)/C=C/c2cc(OC)cc(OC)c2)cc(OC)c1 | 2
46 | COc1cc(/C=C/C(=O)/C=C/c2cc(OC)c(OCCN=[N+]=[N-])c(OC)c2)cc(OC)c1OC | 9.7
47 | O=C(/C=C/c1cc(O)cc(O)c1)/C=C/c1cc(O)cc(O)c1 | 1.5

Row | SMILES | GI50 [µM]
48 | COc1cc(OC)c(OC)cc1/C=C/C(=O)/C=C/c1cc(OC)c(OC)c(OC)c1 | 3.3
49 | COc1cc(/C=C/C(=O)/C=C/c2cc(OC)c(OC)c(OC)c2)cc(OC)c1OC | 0.3
50 | COc1cc(/C=C/C(=O)/C=C/c2cc(OC)c(O)c(OC)c2)cc(OC)c1O | 0.8
51 | COc1cc(/C=C/C(=O)/C=C/c2cccc(Cl)c2)cc(OC)c1OC | 17
52 | COc1ccc(/C=C/C(=O)/C=C/c2cc(OC)c(OC)c(OC)c2)cc1OC | 0.4
53 | COc1ccccc1/C=C/C(=O)/C=C/c1ccccc1OC | 4
54 | COc1cc(/C=C/C(=O)/C=C/c2cc(OC)c(OCC(=O)O)c(OC)c2)cc(OC)c1OC | 38
55 | COc1cc(/C=C/C(=O)/C=C/c2cc(OC)c(OCc3cn(CCCCCCCCCCNC(=O)OC(C)(C)C)nn3)c(OC)c2)cc(OC)c1OC | 0.8
56 | COc1cc(/C=C/C(=O)/C=C/c2cc(OC)c(OCc3cn(CCCCCCCCCOC(=O)CCC4=[N+]5C(=Cc6c(C)cc(C)n6[B-]5(F)F)C=C4)nn3)c(OC)c2)cc(OC)c1OC | 15
57 | C#CCOc1c(OC)cc(/C=C/C(=O)/C=C/c2cc(OC)c(OC)c(OC)c2)cc1OC | 1.8
58 | COc1cc(/C=C/C(=O)/C=C/c2cccc(C#Cc3ccccc3)c2)cc(OC)c1OC | 8.1
59 | COc1ccc(/C=C/C(/C=C/c2ccc(OC)c(OC)c2)=NO)cc1OC | > 50
60 | COc1ccc(OC)c(OC)c1/C=C/C(=O)/C=C/c1c(OC)ccc(OC)c1OC | 2.3
61 | COc1ccc(CCC(O)CCc2ccc(OC)c(OC)c2)cc1OC | > 50
62 | COC(=O)COc1c(OC)cc(/C=C/C(=O)/C=C/c2cc(OC)c(OC)c(OC)c2)cc1OC | 7
63 | COc1ccc(/C=C/C(=O)/C=C/c2ccc(OC)cc2OC)c(OC)c1 | > 50
64 | COc1cc(/C=C/C(=O)/C=C/c2cc(OC)c(OCCN=[N+]=[N-])c(OC)c2)cc(OC)c1OCCN=[N+]=[N-] | 7.6
65 | COc1cc(/C=C/C(=O)/C=C/c2cccc(OC(c3ccccc3)(c3ccccc3)c3ccccc3)c2)cc(OC)c1OC | 8.5
66 | COc1cc(/C=C/C(=O)/C=C/c2cccc(O)c2)cc(OC)c1OC | 0.9
67 | C#CCOc1c(OC)cc(/C=C/C(=O)/C=C/c2cc(OC)c(OCC#C)c(OC)c2)cc1OC | 0.3
